# Only some compounds are listed: those with a hit (about 3.2% of all), similar ones and a draw of the others.
# Cneo AK release = causes C. neoformans cell lysis. adenylate kinase release luminescence, 4 h; normalised: neutral wells 0, clomiphene wells 100. lysis activity, % at 15 µM. 0.2% of 360,000 active. AID 651654;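 active = mean lysis activity across replicates of at least 80%, whatever share of replicates individually reach that level; inactive = mean lysis activity below 80%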
#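 Material – Cryptococcus neoformans yeast cells · Quantity – 5 × 10^6 yeast cells/mL · Buffer or medium – YPD medium · Compound – single dose · Timing – 4 h static compound exposure, 37 °C, read 1 h post-reagent · Signal – adenylate kinase release luminescence · Read-out basis – lysis from increased AK signal · Benchmarks – Clomiphene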
# S100A4 MyoIIA = blocks human S100A4 binding to myosin IIA peptide; 0.14% of 360,000 active; P26447; inhibition, % at 10.7 µM; S100A4/TAMRA-MyoIIA peptide fluorescence polarization; AID 652163;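 active = mean inhibition of at least 70% across replicates, with every replicate also reaching that level; inconclusive = mean inhibition reaches 70% but some replicates fall short; inactive = mean inhibition below 70%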
# Target sequence (P26447 whole entry, looked up): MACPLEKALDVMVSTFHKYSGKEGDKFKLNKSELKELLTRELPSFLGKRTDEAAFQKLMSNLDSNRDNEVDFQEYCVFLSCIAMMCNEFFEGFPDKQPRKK
#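 incubation = readout 5 min after mixing, signal stable up to 60 min | system = S100A4 monomer protein | buffer or medium = HEPES pH 7.2 with CaCl2, KCl, NaCl, DTT, Triton | benchmarks = neutral control DMSO, positive control TFP | also added = fluorescent myosin IIA peptide, 5 nM | compound dosing = one concentration per compound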
# MLL AF4-AF9 inh = blocks AF4 peptide binding to human AF9; inhibition, % at 10 µM; AlphaScreen, biotin-AF4 peptide binding to FLAG-AF9; AID 651704; 0.47% of 350,000 active;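 active = every replicate reaching a set inhibition limit, whatever the replicate mean, cut at about 25% in these data; inconclusive = mean inhibition reaches that limit but some replicates miss it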;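 note: 0% = plate neutral control median and 100% = total signal loss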
# Target sequence (P42568 whole entry, looked up): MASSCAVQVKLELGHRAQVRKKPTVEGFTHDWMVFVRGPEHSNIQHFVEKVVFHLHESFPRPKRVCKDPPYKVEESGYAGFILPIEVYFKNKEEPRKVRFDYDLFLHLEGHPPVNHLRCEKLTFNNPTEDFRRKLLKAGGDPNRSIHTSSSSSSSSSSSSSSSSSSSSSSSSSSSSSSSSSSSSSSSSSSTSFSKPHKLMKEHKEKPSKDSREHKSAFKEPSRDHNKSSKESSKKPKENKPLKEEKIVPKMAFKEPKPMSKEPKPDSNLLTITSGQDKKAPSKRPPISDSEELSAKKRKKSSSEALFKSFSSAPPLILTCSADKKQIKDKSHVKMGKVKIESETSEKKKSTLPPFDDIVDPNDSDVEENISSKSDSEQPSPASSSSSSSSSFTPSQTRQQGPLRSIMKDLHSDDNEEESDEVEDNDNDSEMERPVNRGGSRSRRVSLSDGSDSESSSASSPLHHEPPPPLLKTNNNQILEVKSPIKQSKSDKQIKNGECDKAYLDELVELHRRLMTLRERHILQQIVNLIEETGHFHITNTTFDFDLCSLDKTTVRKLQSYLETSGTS
# rRNA inh HTS = selective bacterial rRNA inhibition in E. coli; GFP signal change (wild-type ribosome), % (test concentration not listed); E. coli WT GFP vs humanized-ribosome RFP mutants, fluorescence, 24 h; stronger effect = lower value; DMSO median 0, no signal -100; 1.6% of 350,000 active;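 active = significant combined selectivity score with lowered wild-type GFP, culture density cut under 30%, mutant RFP and density less affected; inactive = any of these conditions unmet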
# PfHsp90 set2 = reduces growth (ATP signal) of yeast expressing P. falciparum Hsp90; S. cerevisiae expressing PfHsp90, BacTiter-Glo ATP, 48 h; yeast lacking PDR1 and PDR3 efflux regulators; inhibition, % at 9.4 µM; 0.32% of 310,000 active; AID 504621;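 active = every replicate shows inhibition above about 80%, whatever the replicate mean, limit read from the data; inconclusive = mean inhibition reaches the set limit but some replicate falls short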;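 note: 0% = DMSO neutral controls and 100% = 20 µM radicicol positive controls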
# DENV2 CPE rescue = DENV2-induced cell death inhibition; DENV2-infected cells, cytopathic effect rescue, plate reader; CPE inhibition, % at 9.99 µM; 1.7% of 350,000 active; in the data active = CPE inhibition above about 20%, passing the limit was not always enough; inconclusive = no clear call, values can overlap the other calls; tested in BHK-21 cells;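 note: 0% = median of neutral control wells and 100% = median of positive control wells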
# Active calls of the source: *; ? = inconclusive; · = no result given; ! = not confirmed by another sample.
SMILES,Cneo AK release,S100A4 MyoIIA,MLL AF4-AF9 inh,rRNA inh HTS,PfHsp90 set2,DENV2 CPE rescue
CN(C)CCCN(C(=O)c1ccc2c(c1)CCCC2)c1nc2c(F)cccc2s1,1,1,32*,-48,9,-9
Cc1ccccc1NC(=O)Nc1nnc([C@@H]2C[C@H](O)[C@@H](CO)O2)s1,2,-1,-7,7,·,6
O=C(C[C@H]1CC[C@H]2[C@@H](COC[C@H](O)CN2C(=O)Nc2ccc(Cl)cc2)O1)N1CCCCC1,-10,13,3,-50,·,-2
CC(C)NC(=O)Nc1ccc2c(c1)C(=O)N([C@H](C)CO)C[C@@H](C)[C@H](CN(C)C(=O)Nc1ccc(F)cc1)O2,-4,-19,-3,1,·,0
O=C(c1ccc(-c2ccc([N+](=O)[O-])cc2)o1)N1CCCCC1,-2,2,3,3,15,3
CO[C@@H]1CN(C)C(=O)c2ccc(NC(=O)c3ccccc3)cc2OC[C@@H](C)N(C(=O)C2CC2)C[C@H]1C,·,-1,-25,-1,·,26*
C[C@@H]1CN([C@H](C)CO)S(=O)(=O)c2ccc(C3=CCCC3)cc2O[C@@H]1CN(C)Cc1cccnc1,1,4,-1,-1,·,-2
CCc1cc(C(=O)c2ccc(OC)cc2)c(NC(=O)CC(C)(C)CC(=O)O)s1,·,-3,·,-28*,-2,-9
N#C/C(=C\c1ccc2c(c1)OCCO2)C(=O)NC1CCCCC1,·,-3,-2,0,2,62*
Cc1ccc(C2=C(O)c3ccccc3C(=O)C2=O)cc1,-1,-8,-1,-9,-18,3
Cc1cc(C)nc(SCC(=O)Nc2ccc3c(c2)OCO3)n1,-1,0,1,1,-9,?
Cc1ccc2cccc(OCc3ccc(F)cc3)c2n1,5,3,-2,-14,5,1
O=C(C1CC1)N1CC[C@@H]2[C@H](CO)Nc3ccc(-c4cccc(F)c4)cc3[C@@H]21,-9,-18,-8,-8,·,11
C[C@@H]1CN([C@@H](C)CO)C(=O)c2cc(NC(=O)Nc3ccc4c(c3)OCO4)ccc2O[C@H]1CN(C)Cc1ccncc1,7,11,-19,5,·,0
CCCn1c(=S)[nH]c2cc(Cl)ccc21,151*,-2,-48,-2,10,7
COc1ccccc1S(=O)(=O)N[C@@H]1CC[C@@H](CCNC(=O)C2CCOCC2)O[C@@H]1CO,-2,-2,1,0,·,-2
CC1=C(C#N)C(=O)NC(=O)/C1=C\c1ccc(-c2cc(C)c(C)cc2[N+](=O)[O-])o1,0,-8,7,-34*,8,8
Cc1ccc(NC(=O)c2cc(C)n(-c3ccccc3)c2C)cc1,-13,10,4,-18,8,0
CC1CCCCN1CCCNC(=O)c1ccc2nc(N3CCCCC3)sc2c1 (configuration not stated),0,4,-6,11,9,25*
COc1ccccc1-c1ccc(C2[C@H]3CNC[C@@H]2N3S(=O)(=O)c2ccc(C)cc2)cc1 (some centres not stated),·,-6,2,-56,·,13
Cc1cc(C(=O)COC(=O)Cc2n[nH]c(=O)c3ccccc23)c(C)n1-c1ccc2c(c1)OCO2,·,3,4,-25*,-30,2
C[C@@H]1CN([C@H](C)CO)S(=O)(=O)c2ccc(C#Cc3ccccc3)cc2O[C@H]1CN(C)S(C)(=O)=O,2,-8,0,-6,·,2
Cc1cccc(-c2ccc([C@H]3[C@H]4CN(C(=O)NC5CCCCC5)CC(=O)N4[C@H]3CO)cc2)c1,·,-3,1,-1,·,-4
COc1ccc2c3c(n(C)c2c1)[C@H](CO)N(C(=O)c1ccccc1)CC31CCN(CC2CC2)CC1,·,-3,-1,3,·,1
OCCCNc1cc(-c2ccnc(Nc3cccc(Cl)c3)n2)ccn1,3,5,-9,-20*,8,-2
SMILES,Cneo AK release,S100A4 MyoIIA,MLL AF4-AF9 inh,rRNA inh HTS,PfHsp90 set2,DENV2 CPE rescue
Cc1noc(C)c1S(=O)(=O)N(C)C[C@H]1Oc2ccc(NC(=O)Nc3ccc4c(c3)OCO4)cc2C(=O)N([C@@H](C)CO)C[C@H]1C,6,-25,19,1,·,?
O=C(NC(=S)Nc1cccc2cc(O)ccc12)c1ccco1,-6,-11,1,-12,-12,44*
CN(C)/C=N/c1ncc(C(=O)c2ccc(-c3ccccc3)cc2)s1,·,3,0,-18*,-40,-1
O=C(COC(=O)c1cc(=O)[nH]c2ccccc12)Nc1cccc(S(=O)(=O)N2CCOCC2)c1,-5,8,-4,-17*,-1,1
COc1ccccc1NC(=O)N[C@@H]1CC[C@@H](CCNS(=O)(=O)c2ccc(Cl)cc2)O[C@H]1CO,-1,2,-1,1,·,20*
COc1cc(-c2nc3n(n2)C(c2ccc(F)cc2)C2=C(CCCC2=O)N3)cc(OC)c1OC (configuration not stated),·,-1,·,-27*,13,·
O=[N+]([O-])c1ccc2nc(NN=Cc3ccc(O)cc3)sc2c1,0,-1,2,-12*,-12,-3
CN(C)C(CNC(=O)c1cc(S(=O)(=O)N(C)c2ccccc2)ccc1Cl)c1cccs1 (configuration not stated),0,0,4,-35*,8,-1
O=C(CSc1nc2ccccc2c(=O)n1-c1ccccc1F)NC1CC1,1,5,-1,-14,-3,22*
COc1ccc(NC(=O)N(C)C[C@H]2Oc3ccc(N(C)C)cc3C(=O)N([C@@H](C)CO)C[C@@H]2C)cc1,0,103*,1,3,·,7
CC(C)NC(=O)Nc1ccc2c(c1)C(=O)N([C@@H](C)CO)C[C@H](C)[C@H](CN(C)C(=O)c1ccncc1)OCCCC[C@H](C)O2,-1,96*,-1,0,·,?
O=C(Nc1ccc(F)cc1)N[C@H]1CC[C@H](CCNS(=O)(=O)c2cccc(Cl)c2)O[C@@H]1CO,2,53,4,-17*!,·,-10
O=C(c1ccc2c(c1)OCO2)N1CC2(C1)[C@H](c1ccccc1)[C@H](CO)N2C(=O)C1CC1,·,8,-4,-1,·,38*
O=C1NC(=O)/C(=C/c2ccc(OS(=O)(=O)c3ccc(F)cc3F)cc2)N1,0,-4,·,-26*,17,8
